Source: ChEMBL document CHEMBL1121813, “Dihydrochalcone sweeteners. A study of the atypical temporal phenomena” (1981)

Columns and labels:
Format in all cases: functional
[1] = organism: Homo sapiens; test: Other taste character at a concentration of 246 ppm (mean value)
Outline: (§1)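 Trained human sensory panel (Swartz method) tasted dilute aqueous solutions of the compounds, which had to be ≥95 weight percent pure and free of mutagenicity and toxicity. Taste character is reported as the mean value with 2S_m limits. Data deviating excessively at the 95% confidence level were rejected by the t-value method.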

[2] = organism: Homo sapiens; test: Percentage of judgments reporting an aftertaste at a concentration of 246 ppm and character thereof
Outline: (§2)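 Trained judges tasted aqueous solutions of the compounds, which had to be ≥95 weight percent pure and to have passed mutagenicity and single oral dose toxicity screening. The value is the percentage of panel judgments reporting an aftertaste. Where given, its character is recorded as sweet, bitter or bitter-sweet.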

[3] = organism: Homo sapiens; test: Sweet / Bitter character at a concentration of 246 ppm (mean value); 44/56
[4] = organism: Homo sapiens; test: Salty character at a concentration of 246 ppm (mean value)
[5] = organism: Homo sapiens; test: Sweet character at a concentration of 246 ppm (mean value)
[6] = organism: Homo sapiens; test: Sour character at a concentration of 246 ppm (mean value)
[7] = organism: Homo sapiens; test: Experimentally determined perceived intensity of compound at a concentration of 246 ppm (mean value)
Outline: (§3)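 Trained human sensory panel of judges tasted aqueous solutions of the compound. Samples had to be ≥95 weight % pure (HPLC, proton titration, Karl Fischer), non-mutagenic in five Salmonella typhimurium strains with and without microsomal activation, and non-toxic in a single-oral-dose mouse test. Perceived intensity (Ip) was read from time–intensity curves at 4- or 6-s intervals and averaged. Outliers at the 95% level were rejected by t-value. Values reported as mean (2Sm).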

[8] = organism: Homo sapiens; test: Bitter character at a concentration of 246 ppm (mean value)
Outline: (§4)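 Trained human panel tasted aqueous solutions. Each judge reported whether there was an aftertaste and its character (sweet, bitter or bitter-sweet). The value is the percentage of judgments reporting a bitter aftertaste.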

[9] = organism: Homo sapiens; test: Intensity calculated on a weight basis relative to an 85500 ppm sucrose solution at a concentration of 246 ppm (mean value)
Outline: (§5)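 Trained human panel tasted aqueous solutions of purity-checked (≥95 weight percent) compounds cleared for mutagenicity and mouse oral toxicity. Weight-basis intensity I_w = perceived intensity × (85500 ppm sucrose / compound concentration in ppm). The mean is reported with 2S_m limits; data deviating excessively at 95% confidence were rejected by the t-value method.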

[10] = organism: Homo sapiens; test: Number of taste judgments per compound
[11] = organism: Homo sapiens; test: Intensity calculated on a molar basis relative to a 0.25 M sucrose solution at a concentration of 246 ppm (mean value)
Outline: (§6)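 Trained human judges tasted aqueous solutions of the test compound; compounds were first required to be ≥95 weight percent pure and free of mutagenicity (five Salmonella typhimurium strains, ± microsomal activation) and of single oral dose mouse toxicity. Molar intensity I_m = perceived intensity × (0.25 M sucrose / compound molar concentration). The mean is reported with 2S_m limits; outliers were rejected at 95% confidence by t-value.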

[12] = organism: Homo sapiens; test: Experimentally determined perceived intensity of compound at a concentration of 2000 ppm (mean value); outline: as §3
[13] = organism: Homo sapiens; test: Salty character at a concentration of 2000 ppm (mean value); outline: as §1
[14] = organism: Homo sapiens; test: Sweet character at a concentration of 2000 ppm (mean value); outline: as §1
[15] = organism: Homo sapiens; test: Sour character at a concentration of 2000 ppm (mean value); outline: as §1
[16] = organism: Homo sapiens; test: Percentage of judgments reporting an aftertaste at a concentration of 2000 ppm; outline: as §2
[17] = organism: Homo sapiens; test: Bitter character at a concentration of 2000 ppm (mean value); outline: as §4
[18] = organism: Homo sapiens; test: Intensity calculated on a weight basis relative to an 85500 ppm sucrose solution at a concentration of 2000 ppm (mean value); outline: as §5
[19] = organism: Homo sapiens; test: Intensity calculated on a molar basis relative to a 0.25 M sucrose solution at a concentration of 2000 ppm (mean value); outline: as §6
[20] = organism: Homo sapiens; test: Other taste character at a concentration of 2000 ppm (mean value)
Outline: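 Trained human panel tasted aqueous solutions of each compound. Aftertaste is scored as the percentage of judgments reporting one, with its character coded sweet (s), bitter (b) or bitter-sweet (bs).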

[21] = organism: Homo sapiens; test: Sweet / Bitter character at a concentration of 2000 ppm (mean value)
[22] = organism: Homo sapiens; test: Intensity calculated on a molar basis relative to a 0.25 M sucrose solution at a concentration of 240 ppm (mean value); outline: as §6
[23] = organism: Homo sapiens; test: Bitter character at a concentration of 240 ppm (mean value); outline: as §4
[24] = organism: Homo sapiens; test: Other taste character at a concentration of 240 ppm (mean value); outline: as §1
[25] = organism: Homo sapiens; test: Percentage of judgments reporting an aftertaste at a concentration of 240 ppm and character thereof; outline: as §2
[26] = organism: Homo sapiens; test: Sweet / Bitter character at a concentration of 240 ppm (mean value); 7/93
[27] = organism: Homo sapiens; test: Intensity calculated on a weight basis relative to an 85500 ppm sucrose solution at a concentration of 240 ppm (mean value); outline: as §5
[28] = organism: Homo sapiens; test: Sweet character at a concentration of 240 ppm (mean value); outline: as §1
[29] = organism: Homo sapiens; test: Salty character at a concentration of 240 ppm (mean value); outline: as §1
[30] = organism: Homo sapiens; test: Sour character at a concentration of 240 ppm (mean value); outline: as §1
[31] = organism: Homo sapiens; test: Experimentally determined perceived intensity of compound at a concentration of 240 ppm (mean value); outline: as §3
[32] = organism: Homo sapiens; test: Percentage of judgments reporting an aftertaste at a concentration of 1000 ppm; outline: as §2
[33] = organism: Homo sapiens; test: Experimentally determined perceived intensity of compound at a concentration of 1000 ppm (mean value); outline: as §3
[34] = organism: Homo sapiens; test: Sweet character at a concentration of 250 ppm (mean value); outline: as §1
[35] = organism: Homo sapiens; test: Other taste character at a concentration of 250 ppm (mean value); outline: as §1
[36] = organism: Homo sapiens; test: Percentage of judgments reporting an aftertaste at a concentration of 250 ppm and character thereof; outline: as §2
[37] = organism: Homo sapiens; test: Sour character at a concentration of 250 ppm (mean value); outline: as §1
[38] = organism: Homo sapiens; test: Intensity calculated on a molar basis relative to a 0.25 M sucrose solution at a concentration of 250 ppm (mean value); outline: as §6
[39] = organism: Homo sapiens; test: Bitter character at a concentration of 250 ppm (mean value); outline: as §4
[40] = organism: Homo sapiens; test: Intensity calculated on a weight basis relative to an 85500 ppm sucrose solution at a concentration of 250 ppm (mean value); outline: as §5
[41] = organism: Homo sapiens; test: Salty character at a concentration of 250 ppm (mean value); outline: as §1
[42] = organism: Homo sapiens; test: Experimentally determined perceived intensity of compound at a concentration of 250 ppm (mean value); outline: as §3
[43] = organism: Homo sapiens; test: Sweet / Bitter character at a concentration of 250 ppm (mean value); 14/86
[44] = organism: Homo sapiens; test: Sour character at a concentration of 249 ppm (mean value)
[45] = organism: Homo sapiens; test: Experimentally determined perceived intensity of compound at a concentration of 249 ppm (mean value); outline: as §3
[46] = organism: Homo sapiens; test: Sweet / Bitter character at a concentration of 249 ppm (mean value); 97/3
[47] = organism: Homo sapiens; test: Salty character at a concentration of 249 ppm (mean value)
[48] = organism: Homo sapiens; test: Intensity calculated on a molar basis relative to a 0.25 M sucrose solution at a concentration of 249 ppm (mean value); outline: as §6
[49] = organism: Homo sapiens; test: Percentage of judgments reporting an aftertaste at a concentration of 249 ppm and character thereof; outline: as §2
[50] = organism: Homo sapiens; test: Bitter character at a concentration of 249 ppm (mean value); outline: as §4
[51] = organism: Homo sapiens; test: Other taste character at a concentration of 249 ppm (mean value); outline: as §1
[52] = organism: Homo sapiens; test: Intensity calculated on a weight basis relative to an 85500 ppm sucrose solution at a concentration of 249 ppm (mean value); outline: as §5
[53] = organism: Homo sapiens; test: Sweet character at a concentration of 249 ppm (mean value)

With `O=C([O-])COc1cc(O)c(C(=O)CCc2cccc(O)c2)c(O)c1.[Na+]` the Taste character [1] was 13, the Judgments [2] was 62 and the Taste character [3] was 44. It also gave a Taste character [4] of 0, a Taste character [5] of 38 and a Taste character [6] of 0. For the same compound, the IP [7] was 0.22, the Taste character [8] was 49 and the IW [9] was 76. The Judgments [10] was 12 and the IM [11] was 79.
In the case of `COc1ccc(C2OC[C@@H]3OC(O)[C@@H](O)[C@H](O)[C@H]3O2)cc1O` (stereo partly drawn), the IP [12] was 0.3, the Taste character [13] was 0 and the Taste character [14] was 0. It also gave a Taste character [15] of 0, a Judgments [16] of 0 and a Taste character [17] of 100. It also gave an IW [18] of 10, a Judgments [10] of 1 and an IM [19] of 10. For the same compound, the Taste character [20] was 0 and the Taste character [21] was 0.
In the case of `COc1ccc(CCCc2c(O)cc(O)cc2O)cc1O`, the IM [22] was 76, the Taste character [23] was 88 and the Taste character [24] was 5. For the same compound, the Judgments [25] was 0, the Taste character [26] was 7 and the IW [27] was 89. It also gave a Taste character [28] of 7, a Taste character [29] of 0 and a Taste character [30] of 0. For the same compound, the Judgments [10] was 12 and the IP [31] was 0.25.
`COc1ccc(CCC(=O)OC2C[C@](O)(C(=O)O)C[C@@H](O)[C@H]2O)cc1O` (stereo partly drawn) gave a Judgments [32] of 0, a Judgments [10] of 1 and an IP [33] of 0.
`O=C([O-])COc1cc(O)c(C(=O)CCc2ccc(Cl)c(O)c2)c(O)c1.[Na+]` was tested, and the Taste character [34] was 11, the Taste character [35] was 19 and the Judgments [36] was 0. The Taste character [37] was 0, the IM [38] was 31 and the Taste character [39] was 70. It also gave an IW [40] of 27, a Judgments [10] of 12 and a Taste character [41] of 0. For the same compound, the IP [42] was 0.28 and the Taste character [43] was 14.
`COc1ccc(CCC(=O)c2c(O)cc(OCC(=O)CC(=O)[O-])cc2O)cc1O.[Na+]` gave a Taste character [44] of 0, an IP [45] of 0.89 and a Taste character [46] of 97. The Taste character [47] was 0, the IM [48] was 380 and the Judgments [49] was 100. For the same compound, the Judgments [10] was 24, the Taste character [50] was 3 and the Taste character [51] was 12. For the same compound, the IW [52] was 310 and the Taste character [53] was 85.
